ChEMBL document CHEMBL2429765 (J Med Chem, 2013)

Tests used:
in vitro = settings: human, liver microsomes
[1] = Oral bioavailability in rat; type: ADME, organism-based; settings: in vivo
[2] = Half life in rat; type: ADME, organism-based; settings: in vivo
[3] = Volume of distribution at steady state in rat; type: ADME, organism-based; settings: in vivo, read-out: Vdss
[4] = Plasma clearance in rat; type: ADME, organism-based
[5] = Partition coefficient of the compound at pH 7.4; type: physicochemical; settings: octanol/water
How it was run: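 cLogD at pH 7.4 calculated with ACD pchbat version 9.3.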

Compound: N#Cc1cccc(-c2ccc3nnc(Cc4ccc5ncccc5c4)n3n2)c1
- microsomal CLint at 0.5 h, 1 µM (in vitro): 22.7 µL/min/mg

Compound: C[C@@H](c1c[nH]c2ncccc12)c1nnc2ccc(-c3ccc(C#N)cc3)nn12
- microsomal CLint at 0.5 h, 1 µM (in vitro): 28 µL/min/mg

Compound: CC(C)Nc1ccc2nnc([C@@H](C)c3c[nH]c4ncccc34)n2n1
- microsomal CLint at 0.5 h, 1 µM (in vitro): 25 µL/min/mg

Compound: CCNc1ccc2nnc([C@@H](C)c3c[nH]c4ncccc34)n2n1
- microsomal CLint at 0.5 h, 1 µM (in vitro): 18 µL/min/mg

Compound: C[C@@H](c1ccc2ncccc2c1)c1nnc2ccc(-c3cnn(C)c3)nn12
- bioavailability [1]: 58%
- half-life [2]: 1.9 h
- Vd [3]: 3.5 L/kg
- clearance [4]: 21 mL/min/kg
- logD [5]: 2.05
- microsomal CLint at 0.5 h, 1 µM (in vitro): < 7.6 µL/min/mg

Compound: Nc1ccc2nnc(Cc3ccc4ncccc4c3)n2n1
- microsomal CLint at 0.5 h, 1 µM (in vitro): < 7.6 µL/min/mg

Compound: CN(C)c1ccc2nnc(Cc3ccc4ncccc4c3)n2n1
- microsomal CLint at 0.5 h, 1 µM (in vitro): 35 µL/min/mg

Compound: C[C@@H](c1ccc2ncccc2c1)c1nnc2ccc(-c3ccc(F)c(F)c3)nn12
- bioavailability [1]: 52%
- half-life [2]: 3.6 h
- Vd [3]: 3.6 L/kg
- clearance [4]: 31 mL/min/kg
- logD [5]: 3.07
- microsomal CLint at 0.5 h, 1 µM (in vitro): 13.4 µL/min/mg

Compound: COc1ccc(-c2ccc3nnc([C@@H](C)c4ccc5ncccc5c4)n3n2)cc1F
- microsomal CLint at 0.5 h, 1 µM (in vitro): 281 µL/min/mg

Compound: COc1ccc(-c2ccc3nnc([C@@H](C)c4ccc5ncccc5c4)n3n2)cc1C
- microsomal CLint at 0.5 h, 1 µM (in vitro): 304 µL/min/mg

Compound: Cc1cccc(-c2ccc3nnc([C@@H](C)c4ccc5ncccc5c4)n3n2)c1
- microsomal CLint at 0.5 h, 1 µM (in vitro): 81.8 µL/min/mg

Compound: C[C@@H](c1ccc2ncccc2c1)c1nnc2ccc(-c3cccc(C#N)c3)nn12
- bioavailability [1]: 13%
- half-life [2]: 4.8 h
- Vd [3]: 4.9 L/kg
- clearance [4]: 22 mL/min/kg
- logD [5]: 2.8
- microsomal CLint at 0.5 h, 1 µM (in vitro): 17.9 µL/min/mg

Compound: C[C@@H](c1ccc2ncccc2c1)c1nnc2ccc(-c3ccc(C#N)cc3)nn12
- microsomal CLint at 0.5 h, 1 µM (in vitro): 12.1 µL/min/mg

Compound: C[C@@H](c1ccc2ncccc2c1)c1nnc2ccc(-c3ccccc3C#N)nn12
- microsomal CLint at 0.5 h, 1 µM (in vitro): 23.1 µL/min/mg

Compound: C[C@@H](c1ccc2ncccc2c1)c1nnc2ccc(-c3ccc4c(c3)OCCO4)nn12
- microsomal CLint at 0.5 h, 1 µM (in vitro): 304 µL/min/mg

Compound: CNC(=O)c1ccc(-c2ccc3nnc([C@@H](C)c4ccc5ncccc5c4)n3n2)cc1
- microsomal CLint at 0.5 h, 1 µM (in vitro): 12.2 µL/min/mg

Compound: CCS(=O)(=O)c1ccc(-c2ccc3nnc([C@@H](C)c4ccc5ncccc5c4)n3n2)cc1
- microsomal CLint at 0.5 h, 1 µM (in vitro): 10.4 µL/min/mg

Compound: C[C@@H](c1ccc2ncccc2c1)c1nnc2ccc(-c3ccc(S(C)(=O)=O)cc3)nn12
- microsomal CLint at 0.5 h, 1 µM (in vitro): < 7.6 µL/min/mg

Compound: C[C@@H](c1ccc2ncccc2c1)c1nnc2ccc(-c3ccc(N(C)C)nc3)nn12
- microsomal CLint at 0.5 h, 1 µM (in vitro): 232 µL/min/mg

Compound: C[C@@H](c1ccc2ncccc2c1)n1nnc2ncc(-c3cnn(C)c3)nc21
- microsomal CLint at 0.5 h, 1 µM (in vitro): < 7.6 µL/min/mg

Compound: C[C@@H](c1ccc2ncccc2c1)n1nnc2ncc(-c3cnn(CCO)c3)nc21
- microsomal CLint at 0.5 h, 1 µM (in vitro): < 7.6 µL/min/mg

Compound: CC(C)Nc1ccc2nnc([C@@H](C)c3ccc4ncccc4c3)n2n1
- microsomal CLint at 0.5 h, 1 µM (in vitro): 20.2 µL/min/mg

Compound: Cn1cc(-c2ccc3nnc(Cc4c[nH]c5ncccc45)n3n2)cn1
- microsomal CLint at 0.5 h, 1 µM (in vitro): < 7.6 µL/min/mg

Compound: C[C@@H](c1c[nH]c2ncccc12)c1nnc2ccc(-c3cnn(C)c3)nn12
- microsomal CLint at 0.5 h, 1 µM (in vitro): < 7.6 µL/min/mg

Compound: Fc1ccc(-c2ccc3nnc(Cc4ccc5ncccc5c4)n3n2)cc1F
- microsomal CLint at 0.5 h, 1 µM (in vitro): 13.4 µL/min/mg
